Laboratory results: ChEMBL document CHEMBL4689842, “EUbOPEN Chemogenomics Library wave 1” (2021)

System: U2OS
Test: Multiplex assay against U2OS
Assay type: toxicity, cell-based
Conditions: human
How it was run: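 Cells were classed with CellPathfinder machine-learning gating, first as Hoechst high-intensity objects or normal cells, then (normal cells) as healthy, pyknosed or fragmented nuclei, and finally (pyknosed cells) as mitotic or apoptotic. Staining of live cells at seeding used Hoechst33342, BioTracker Green Microtubule Cytoskeleton Dye, MitoTracker Red and Annexin V Alexa Fluor 680, with imaging on a CQ1 microscope at 37°C and 5% CO2 after compound addition. Tubulin, mitochondrial-mass and membrane-permeability phenotypes are per cents of healthy-nucleus cells.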

[1] = 12 h, 1 µM, compound concentration 1 uM, replicate 1
[2] = 12 h, 1 µM, compound concentration 1 uM, replicate 2
[3] = 12 h, 10 µM, compound concentration 10 uM, replicate 1
[4] = 12 h, 10 µM, compound concentration 10 uM, replicate 2
[5] = 24 h, 1 µM, compound concentration 1 uM, replicate 1
[6] = 24 h, 1 µM, compound concentration 1 uM, replicate 2
[7] = 24 h, 10 µM, compound concentration 10 uM, replicate 1
[8] = 24 h, 10 µM, compound concentration 10 uM, replicate 2
[9] = 48 h, 1 µM, compound concentration 1 uM, replicate 1
[10] = 48 h, 1 µM, compound concentration 1 uM, replicate 2
[11] = 48 h, 10 µM, compound concentration 10 uM, replicate 1
[12] = 48 h, 10 µM, compound concentration 10 uM, replicate 2

Q: O=C(c1cc2c(cc1F)OC(c1ccc(F)cc1)(c1ccc(Cl)cc1Cl)O2)N1CCOCC1 (stereo unspecified) was tested. Which “Population Apoptotic (%)” value [1] did it give?
A: 57%

Q: What about the “Population Fragmented Nuclei (%)” value [1] of the same compound?
A: 19%

Q: And the “Population Healthy Nuclei (%)” value [1]?
A: 67%

Q: What about the “Population Hoechst High Intensity Objects (%)” value [1] of the same compound?
A: 10%

Q: What about the “Population Membrane Permeable-Phenotype (%)” value [1] of the same compound?
A: 7%

Q: What about the “Population Mitochondria Different-Phenotype (%)” value [1] of the same compound?
A: 17%

Q: What about the “Population Mitotic Cells (%)” value [1] of the same compound?
A: 42%

Q: And the “Population Normal (%)” value [1]?
A: 89%

Q: And the “Population Pyknosed Nuclei (%)” value [1]?
A: 13%

Q: What about the “Total Cell Count” value [1] of the same compound?
A: 120

Q: What about the “Population Apoptotic (%)” value [2] of the same compound?
A: 50%

Q: And the “Population Fragmented Nuclei (%)” value [2]?
A: 18%

Q: And the “Population Healthy Nuclei (%)” value [2]?
A: 68%

Q: And the “Population Hoechst High Intensity Objects (%)” value [2]?
A: 7%

Q: What about the “Population Membrane Permeable-Phenotype (%)” value [2] of the same compound?
A: 9%

Q: What about the “Population Mitochondria Different-Phenotype (%)” value [2] of the same compound?
A: 12%

Q: And the “Population Mitotic Cells (%)” value [2]?
A: 50%

Q: And the “Population Normal (%)” value [2]?
A: 92%

Q: What about the “Population Pyknosed Nuclei (%)” value [2] of the same compound?
A: 12%

Q: What about the “Population Tubulin-Different-Phenotype (%)” value [2] of the same compound?
A: 15%

Q: And the “Total Cell Count” value [2]?
A: 78

Q: What about the “Population Apoptotic (%)” value [3] of the same compound?
A: 50%

Q: And the “Population Healthy Nuclei (%)” value [3]?
A: 67%

Q: And the “Population Hoechst High Intensity Objects (%)” value [3]?
A: 8%

Q: And the “Population Membrane Permeable-Phenotype (%)” value [3]?
A: 46%

Q: What about the “Population Mitotic Cells (%)” value [3] of the same compound?
A: 50%

Q: What about the “Population Normal (%)” value [3] of the same compound?
A: 91%

Q: And the “Population Pyknosed Nuclei (%)” value [3]?
A: 21%

Q: And the “Total Cell Count” value [3]?
A: 116

Q: What about the “Population Apoptotic (%)” value [4] of the same compound?
A: 71%

Q: What about the “Population Fragmented Nuclei (%)” value [4] of the same compound?
A: 10%

Q: And the “Population Healthy Nuclei (%)” value [4]?
A: 78%

Q: And the “Population Hoechst High Intensity Objects (%)” value [4]?
A: 4%

Q: What about the “Population Membrane Permeable-Phenotype (%)” value [4] of the same compound?
A: 47%

Q: What about the “Population Mitochondria Different-Phenotype (%)” value [4] of the same compound?
A: 96%

Q: What about the “Population Mitotic Cells (%)” value [4] of the same compound?
A: 28%

Q: What about the “Population Normal (%)” value [4] of the same compound?
A: 95%

Q: What about the “Population Pyknosed Nuclei (%)” value [4] of the same compound?
A: 10%

Q: And the “Population Tubulin-Different-Phenotype (%)” value [4]?
A: 100%

Q: What about the “Total Cell Count” value [4] of the same compound?
A: 52

Q: And the “Population Apoptotic (%)” value [5]?
A: 44%

Q: What about the “Population Fragmented Nuclei (%)” value [5] of the same compound?
A: 17%

Q: And the “Population Healthy Nuclei (%)” value [5]?
A: 68%

Q: What about the “Population Hoechst High Intensity Objects (%)” value [5] of the same compound?
A: 7%

Q: And the “Population Membrane Permeable-Phenotype (%)” value [5]?
A: 5%

Q: What about the “Population Mitochondria Different-Phenotype (%)” value [5] of the same compound?
A: 14%

Q: And the “Population Mitotic Cells (%)” value [5]?
A: 55%

Q: And the “Population Normal (%)” value [5]?
A: 92%

Q: What about the “Population Pyknosed Nuclei (%)” value [5] of the same compound?
A: 14%

Q: What about the “Population Tubulin-Different-Phenotype (%)” value [5] of the same compound?
A: 12%

Q: What about the “Total Cell Count” value [5] of the same compound?
A: 130

Q: What about the “Population Apoptotic (%)” value [6] of the same compound?
A: 33%

Q: And the “Population Fragmented Nuclei (%)” value [6]?
A: 5%

Q: And the “Population Healthy Nuclei (%)” value [6]?
A: 88%

Q: What about the “Population Hoechst High Intensity Objects (%)” value [6] of the same compound?
A: 10%

Q: And the “Population Membrane Permeable-Phenotype (%)” value [6]?
A: 10%

Q: What about the “Population Mitochondria Different-Phenotype (%)” value [6] of the same compound?
A: 15%

Q: What about the “Population Mitotic Cells (%)” value [6] of the same compound?
A: 66%

Q: What about the “Population Normal (%)” value [6] of the same compound?
A: 89%

Q: And the “Population Pyknosed Nuclei (%)” value [6]?
A: 5%

Q: And the “Population Tubulin-Different-Phenotype (%)” value [6]?
A: 21%

Q: What about the “Total Cell Count” value [6] of the same compound?
A: 85

Q: And the “Population Apoptotic (%)” value [7]?
A: 67%

Q: And the “Population Fragmented Nuclei (%)” value [7]?
A: 16%

Q: And the “Population Healthy Nuclei (%)” value [7]?
A: 55%

Q: What about the “Population Hoechst High Intensity Objects (%)” value [7] of the same compound?
A: 8%

Q: What about the “Population Membrane Permeable-Phenotype (%)” value [7] of the same compound?
A: 48%

Q: And the “Population Mitochondria Different-Phenotype (%)” value [7]?
A: 98%

Q: What about the “Population Mitotic Cells (%)” value [7] of the same compound?
A: 32%

Q: What about the “Population Normal (%)” value [7] of the same compound?
A: 91%

Q: And the “Population Pyknosed Nuclei (%)” value [7]?
A: 28%

Q: What about the “Population Tubulin-Different-Phenotype (%)” value [7] of the same compound?
A: 100%

Q: What about the “Total Cell Count” value [7] of the same compound?
A: 137

Q: What about the “Population Apoptotic (%)” value [8] of the same compound?
A: 66%

Q: What about the “Population Fragmented Nuclei (%)” value [8] of the same compound?
A: 8%

Q: What about the “Population Healthy Nuclei (%)” value [8] of the same compound?
A: 62%

Q: And the “Population Hoechst High Intensity Objects (%)” value [8]?
A: 6%

Q: What about the “Population Membrane Permeable-Phenotype (%)” value [8] of the same compound?
A: 64%

Q: And the “Population Mitochondria Different-Phenotype (%)” value [8]?
A: 100%

Q: What about the “Population Mitotic Cells (%)” value [8] of the same compound?
A: 33%

Q: What about the “Population Normal (%)” value [8] of the same compound?
A: 93%

Q: And the “Population Pyknosed Nuclei (%)” value [8]?
A: 29%

Q: And the “Total Cell Count” value [8]?
A: 58

Q: And the “Population Apoptotic (%)” value [9]?
A: 62%

Q: And the “Population Fragmented Nuclei (%)” value [9]?
A: 14%

Q: What about the “Population Healthy Nuclei (%)” value [9] of the same compound?
A: 75%

Q: And the “Population Hoechst High Intensity Objects (%)” value [9]?
A: 7%

Q: What about the “Population Membrane Permeable-Phenotype (%)” value [9] of the same compound?
A: 4%

Q: And the “Population Mitochondria Different-Phenotype (%)” value [9]?
A: 11%

Q: And the “Population Mitotic Cells (%)” value [9]?
A: 37%

Q: What about the “Population Normal (%)” value [9] of the same compound?
A: 92%

Q: What about the “Population Pyknosed Nuclei (%)” value [9] of the same compound?
A: 9%

Q: And the “Population Tubulin-Different-Phenotype (%)” value [9]?
A: 9%

Q: What about the “Total Cell Count” value [9] of the same compound?
A: 127

Q: And the “Population Apoptotic (%)” value [10]?
A: 60%

Q: And the “Population Fragmented Nuclei (%)” value [10]?
A: 8%

Q: What about the “Population Healthy Nuclei (%)” value [10] of the same compound?
A: 84%

Q: And the “Population Hoechst High Intensity Objects (%)” value [10]?
A: 4%

Q: And the “Population Membrane Permeable-Phenotype (%)” value [10]?
A: 6%

Q: What about the “Population Mitochondria Different-Phenotype (%)” value [10] of the same compound?
A: 13%

Q: What about the “Population Mitotic Cells (%)” value [10] of the same compound?
A: 40%

Q: What about the “Population Normal (%)” value [10] of the same compound?
A: 96%

Q: And the “Population Pyknosed Nuclei (%)” value [10]?
A: 6%

Q: What about the “Population Tubulin-Different-Phenotype (%)” value [10] of the same compound?
A: 16%

Q: What about the “Total Cell Count” value [10] of the same compound?
A: 78

Q: What about the “Population Apoptotic (%)” value [11] of the same compound?
A: 57%

Q: And the “Population Fragmented Nuclei (%)” value [11]?
A: 20%

Q: What about the “Population Healthy Nuclei (%)” value [11] of the same compound?
A: 44%

Q: And the “Population Hoechst High Intensity Objects (%)” value [11]?
A: 14%

Q: And the “Population Membrane Permeable-Phenotype (%)” value [11]?
A: 65%

Q: And the “Population Mitochondria Different-Phenotype (%)” value [11]?
A: 93%

Q: And the “Population Mitotic Cells (%)” value [11]?
A: 42%

Q: And the “Population Normal (%)” value [11]?
A: 85%

Q: And the “Population Pyknosed Nuclei (%)” value [11]?
A: 34%

Q: What about the “Population Tubulin-Different-Phenotype (%)” value [11] of the same compound?
A: 100%

Q: And the “Total Cell Count” value [11]?
A: 179

Q: And the “Population Apoptotic (%)” value [12]?
A: 71%

Q: And the “Population Fragmented Nuclei (%)” value [12]?
A: 17%

Q: And the “Population Healthy Nuclei (%)” value [12]?
A: 50%

Q: What about the “Population Hoechst High Intensity Objects (%)” value [12] of the same compound?
A: 8%

Q: What about the “Population Membrane Permeable-Phenotype (%)” value [12] of the same compound?
A: 76%

Q: What about the “Population Mitochondria Different-Phenotype (%)” value [12] of the same compound?
A: 100%

Q: What about the “Population Mitotic Cells (%)” value [12] of the same compound?
A: 28%

Q: And the “Population Normal (%)” value [12]?
A: 91%

Q: What about the “Population Pyknosed Nuclei (%)” value [12] of the same compound?
A: 31%

Q: And the “Total Cell Count” value [12]?
A: 75
